HCV core dimer: inhibitors of HCV core protein dimerization, primary screen, biochemical, TR-FRET, high-throughput; TR-FRET GST/Flag-core106 dimerization, 1536-well; inhibition, % at 5 µM; hit rate 0.33% among 300,000; AID 1899, 2009;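 active = inhibition above the mean of all tested compounds plus 3 SD, set per screening campaign, cut at about 45% in these data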
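Assay system – GST-tagged and Flag-tagged HCV core protein residues 1-106 · Quantity – core106 proteins, GST 13.5 nM and Flag 17 nM · Benchmarks – unlabelled core106 and no-GST-core106 wells · Read-out basis – percent inhibition of core106 dimerization signal · Detection – time-resolved FRET, ex 340 nm, em 617 and 671 nm · Schedule – 4 h at 22.5 °C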
rCAG binder: binders of r(CAG) RNA repeats, primary screen, biochemical, fluorescence. r(CAG) RNA repeat, TO-PRO-1 dye displacement fluorescence. inhibition, % at 3 µM. hit rate 1.3% among 370,000. AID 651821, 2012;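 active = inhibition above the plate cutoff, the mean of all test compounds on that plate plus 3 SD, cut at about 35% in these data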;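 note: 0% = DMSO alone and 100% = 100 µM mitoxantrone as full dye displacement; higher means more dye released from RNA so lower well fluorescence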
TAAR1 antagonist: human TAAR1 antagonists, primary screen, Fluo-8 calcium fluorescence, CHO RD-HGA16 cells; Trace amine-associated receptor 1 (Homo sapiens), Q96RJ0; antagonist; inhibition, % at 3 µM; hit rate 1.5% among 360,000; AID 624466, 2012;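 active = inhibition above a per-plate cutoff, the mean inhibition of test compounds on that plate plus 3 SD, cut at about 49% in these data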;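 note: 0% = DMSO plus EC80 beta-PEA response and 100% = DMSO alone without agonist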
Target sequence (Q96RJ0 whole entry, looked up): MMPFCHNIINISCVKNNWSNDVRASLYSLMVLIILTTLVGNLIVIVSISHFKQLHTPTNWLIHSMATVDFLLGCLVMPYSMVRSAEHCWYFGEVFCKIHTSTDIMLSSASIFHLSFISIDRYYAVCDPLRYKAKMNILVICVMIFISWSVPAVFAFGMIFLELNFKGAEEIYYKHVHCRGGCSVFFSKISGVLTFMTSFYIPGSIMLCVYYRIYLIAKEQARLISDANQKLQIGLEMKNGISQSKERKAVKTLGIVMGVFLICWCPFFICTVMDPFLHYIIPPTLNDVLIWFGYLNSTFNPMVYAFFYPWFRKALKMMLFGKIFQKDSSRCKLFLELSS
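Test system: RD-HGA16 CHO cells with stable hTAAR1 and Gα16 / Probe or stimulus: EC80 β-phenethylamine stimulus / Times: seeding 17-24 h prior, 75-min 37 °C, 30-min RT dye loading / Detection: Fluo-8 calcium-sensitive fluorescence / Read-out basis: % inhibition scaled between DMSO and EC80 PEA controls / Repeats: singlicate, one well per test compound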
TAAR1 agonist: human TAAR1 agonists, primary screen, Fluo-8 calcium fluorescence, CHO RD-HGA16 cells | vehicle wells 0%, saturating PEA agonist 100% | activation, % at 3 µM | hit rate 0.99% among 360,000 | AID 624467, 2012;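 active = activation above the mean activation of all test compounds in the run plus 3 SD, cut at about 38% in these data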
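Benchmarks: low control DMSO, high control PEA (EC100); System: CHO RD-HGA16 cells carrying human TAAR1 plus Gα16; Detection: Fluo-8 fluorescence, 5 s baseline then 140 s kinetic read; Schedule: 17-24 h plating, Fluo-8 75 min 37 °C, 30 min RT; Read-out basis: % activation from peak over basal fluorescence ratio, DMSO-to-PEA scaled.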
NS3 helicase inh: inhibitors of HCV NS3 helicase, primary screen, biochemical, Cy5 molecular beacon fluorescence | Hepatitis C virus NS3 helicase | NS3 helicase DNA unwinding | inhibition, % at 10.9 µM | hit rate 0.56% among 290,000 | AID 1800, 2009;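 active = inhibition above the mean of all tested compounds plus 3 SD, set per campaign, cut at about 35% in these data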;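 note: 0% = DMSO wells and 100% = thioflavine S control wells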
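Assay system: hepatitis C virus NS3 helicase domain fragment enzyme. Also added: annealed dual-labelled DNA beacon duplex, ATP-started. Timing: 1 h reaction at 25 °C, ATP-initiated. Technique: Cy5 fluorescence at 0 and 60 min, beacon hairpin quenching. Evaluation: % inhibition of unwinding. Replication: one well per compound.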
* hit, by the source's call; nt = no result given. A selection: hits, their analogues and other compounds. The true share with any hit is near 3.7%.

SMILES	HCV core dimer	rCAG binder	TAAR1 antagonist	TAAR1 agonist	NS3 helicase inh
CCN(CC)c1ccc2cc(-c3nnc(-c4ccncc4)o3)c(=O)oc2c1	nt	-51.1	23.5	39.7*	-0.1
CCOC(=O)[C@]12CCCC3=C1N(CCC3)C(=O)[C@@H](CC(=O)NCCc1ccccc1OC)C2	nt	-1.3	nt	nt	nt
Cc1cccc(C(=O)N2CCc3cc(-c4nc(NC(=O)Cn5nnc6ccccc6c5=O)sc4C)ccc32)c1	52.1*	nt	nt	nt	10.9
CCOCCCNC(=O)c1cc(-c2ccc(Br)s2)nc2ccccc12	-149.4	4.1	2.3	-0.2	3.2
C=CCN1C(=O)[C@@H](CC(=O)N2CCCC2)[C@]2(C(=O)OCC)CCCCC/C=C/12	nt	5.3	nt	nt	nt
Cc1cc(OCc2cc(C(=O)N3CCC(Oc4cccnc4)CC3)no2)cc(C)c1Cl	15.2	-3.1	52.5*	11.0	-28.7
O=C(COc1ccc(Cl)cc1Cl)NNC(=S)NC(=O)c1ccco1	4.3	5.2	-21.2	8.1	11.9
CN(C)Cc1csc(NC(=O)Nc2cccc(Cl)c2)n1	nt	21.5	18.6	3.6	nt
COc1ccc2cc3c(N)nn(C(=O)c4ccc(Cl)c([N+](=O)[O-])c4)c3nc2c1	48.1*	1.6	6.0	-1.4	10.9
CC(C)c1ccc(NC(=O)Nc2nc(C(N)c3ccccc3)cs2)cc1 (stereo not drawn)	nt	30.4	9.9	45.1*	nt
O=C(NCc1ccc2c(c1)OCO2)c1cc2ncc(Br)cn2n1	67.2*	3.9	-3.8	-0.8	2.9
C[C@@H]1/C=C/CC(=O)N[C@H](c2ccccc2)[C@H](C)/C=C/CC(=O)N[C@@H]1c1ccccc1	nt	2.0	nt	nt	nt
Cc1ccc(-n2c(SCC(=O)N/N=C/c3ccccc3C(=O)O)nnc2-c2ccc(Cl)cc2)cc1	14.7	19.8	-37.2	0.6	15.7
COc1ccccc1C(=O)N1CCC2CCN(C(=O)c3ccccc3)C2C1 (stereo not drawn)	nt	-0.9	-13.3	2.9	nt
CCOC(=O)C(Cc1ccc(NC(=O)/C(=C/c2ccccc2)NC(=O)c2ccccc2)cc1)N1C(=O)c2ccccc2C1=O (stereo not drawn)	58.3*	14.6	13.2	6.7	-1.7
Cc1ccc(C)c(CN2CCC(CNC(=O)Nc3ccc(F)c(Cl)c3)CC2)c1	-0.4	-2.6	5.8	38.4*	-54.0
COC(=O)CC#C[C@@H](C)[C@H](NS(=O)(=O)c1ccc(C)cc1)C(C)(C)C	nt	1.4	-10.0	1.0	nt
c1ccc(Cn2ncc3c(NCc4ccco4)ncnc32)cc1	0.4	-0.4	-14.8	8.4	-7.1
O=C(CCCN1C(=O)/C(=C\c2ccccc2)SC1=S)Nc1ccc(C(=O)O)cc1	-0.3	3.4	-1.9	2.1	0.0
COc1ccc(-c2cc(C(=O)N3CCN(c4ccccn4)CC3)c3ccccc3n2)cc1	5.8	0.5	53.2*	20.4	-1.1
O=C(Nc1ccc(Cl)c(Cl)c1)N(CCCN1CCOCC1)Cc1cccs1	-2.9	0.3	39.8	45.6*	-36.5
O=C(CN1C(=O)/C(=C/c2ccccc2)SC1=S)Nc1ncc(Cc2ccccc2)s1	53.5*	10.2	5.8	-1.4	9.4
COCCCn1c(SCCc2ccccc2)nc2cc(OC)c(OC)cc2c1=N	-3.8	4.1	55.7*	11.4	-42.8
CSc1ncnc2c1ccn2CC(=O)Nc1ccc(C)c(C)c1	nt	1.9	14.3	43.2*	nt
COc1ccc(/C=C2\CN(Cc3ccccc3)C/C(=C\c3ccc(OC)cc3OC)C2=O)c(OC)c1	48.7*	6.4	57.3*	13.3	-63.9
SMILES	HCV core dimer	rCAG binder	TAAR1 antagonist	TAAR1 agonist	NS3 helicase inh
Cc1c(CN2CCC(CO)(CCOc3ccccc3)CC2)[nH]c2c(Cl)cccc12	-10.0	2.6	25.9	41.4*	-59.8
CCCNC(=O)c1cc2c(c(-c3cccc(-c4cc5ccccc5o4)c3)n1)[C@@H](CCO)N(C(=O)NC(C)C)C2	nt	9.6	41.6	4.4	nt
COc1ccc(-c2csc(C(O)c3ccc(F)cc3)n2)cc1 (stereo not drawn)	nt	-0.7	78.4*	61.7*	nt
C[C@@H]1OCN(C)[C@H]2C[C@H]3c4[nH]c5cccc(-c6ccc7c(c6)OCO7)c5c4CCN3C[C@@H]12	nt	8.7	nt	nt	nt
NC[C@H](Cc1ccccc1)NCCCCC1CCCCC1	nt	8.6	-17.2	5.9	nt
CCC1C/C(=C\c2cc(OC)c(OC)cc2OC)C(=O)/C(=C/c2cc(OC)c(OC)cc2OC)C1 (stereo not drawn)	17.4	nt	nt	nt	-25.3
COC(=O)[C@@H](Cc1ccc(O)cc1)NC(=O)[C@H]1O[C@@H](n2cnc3c(=O)[nH]c(N)nc32)[C@H](O)[C@@H]1O	nt	0.8	-13.9	0.8	nt
COc1ccc(N(CC(=O)Nc2ccc3c(c2)OCO3)S(=O)(=O)c2ccccc2)c(OC)c1	15.4	5.9	56.2*	12.8	-7.9
CC(C)(C)C(=O)Nc1ccccc1C(=O)Nc1cc(Cl)ccc1Cl	-2.2	-5.6	26.5	54.0*	3.3
Cc1ccc(-c2csc(Nc3ccc(S(N)(=O)=O)cc3)n2)o1	4.0	19.9	-5.4	10.4	2.0
Cc1ccccc1OCC(=O)NNC(=S)NC(=O)c1ccccc1[N+](=O)[O-]	1.8	32.4	-3.9	29.3	9.4
COc1cccc(/C=C2\CC3(OC(=O)C(C)(C)C)CCCN2C3)c1 (stereo not drawn)	nt	1.5	nt	nt	nt
COc1cccc(NC(=O)CSc2nnc(-c3ccco3)c(-c3ccco3)n2)c1	30.6	61.0*	-3.4	1.6	21.3
CCCCCc1cc(O)c2c(C)cc(=O)oc2c1	6.6	8.0	-14.0	22.6	-7.6
COc1ccc(-c2coc3c(C(=O)Nc4cc(OC)c(OC)c(OC)c4)cccc23)c(C)c1	nt	11.2	63.4*	1.5	nt
Cc1ccc(CNC[C@@]23CO[C@H](c4ccc(Cl)cc4)N2[C@@H](c2ccc(Cl)cc2)SC3)o1	nt	4.2	nt	nt	nt
Cc1cc(C(=O)CSc2nc3ccccc3[nH]2)c(C)n1CC1CCCO1 (stereo not drawn)	1.9	5.6	72.4*	31.7	3.6
CC(=O)C1=C(C)NC(SCC(=O)c2ccc(F)cc2)=C(C#N)C1c1ccco1 (stereo not drawn)	-1.1	16.8	50.9*	8.4	6.1
C=CCOC(=O)N1CCN(C(=O)c2ccc3c(c2)nc(C)n3C2CCCC2)CC1	nt	-0.4	nt	nt	nt
CCOc1ccc(/C=N/OCC(=O)NC(c2ccccc2)c2ccccc2)cc1	3.9	-3.7	53.4*	28.5	-23.9
COc1ccc2c(c1)CN1C(=O)N(CCc3ccccc3)S(=O)(=O)CC21 (stereo not drawn)	nt	0.5	nt	nt	nt

Screens deposited in PubChem BioAssay by The Scripps Research Institute Molecular Screening Center.
